Results: ChEMBL document CHEMBL3407395, “Synthesis, characterization, and optimization for in vivo delivery of a nonselective isopeptidase inhibitor as new antineoplastic agent” (J Med Chem, 2015)
Active and inactive are the calls of the source. No cut-off for these calls is given here.

How the values were obtained:
[1] = target: T1, Ubiquitin carboxyl-terminal hydrolase isozyme L5 (Homo sapiens, UniProt Q9Y5K5); experiment: Inhibition of GST-tagged UCHL5 (unknown origin) using Ub-AMC as substrate preincubated for 30 mins before substrate addition measured after 60 mins by fluorescence assay
T1 sequence (Q9Y5K5 whole entry): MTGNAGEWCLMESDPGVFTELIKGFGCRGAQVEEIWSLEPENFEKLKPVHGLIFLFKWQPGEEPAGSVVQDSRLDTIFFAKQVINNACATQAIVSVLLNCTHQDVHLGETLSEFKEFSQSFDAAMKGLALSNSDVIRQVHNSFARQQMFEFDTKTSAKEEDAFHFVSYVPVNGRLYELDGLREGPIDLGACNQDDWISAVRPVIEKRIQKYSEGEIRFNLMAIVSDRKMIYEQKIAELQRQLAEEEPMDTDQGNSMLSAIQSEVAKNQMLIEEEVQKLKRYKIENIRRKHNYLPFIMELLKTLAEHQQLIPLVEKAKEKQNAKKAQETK
Method in brief: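 Purified isopeptidase activity was measured with ubiquitin-AMC as fluorogenic substrate; IC50 was derived from inhibition.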

[2] = target: T2, Ubl carboxyl-terminal hydrolase 18 (Homo sapiens, UniProt Q9UMW8); experiment: Inhibition of recombinant human USP18 (16 to 372 aa) expressed in Sf9 cells using ISG15-AMC as substrate preincubated for 30 mins before substrate addition measured after 60 mins by fluorescence assay
T2 sequence (Q9UMW8 whole entry): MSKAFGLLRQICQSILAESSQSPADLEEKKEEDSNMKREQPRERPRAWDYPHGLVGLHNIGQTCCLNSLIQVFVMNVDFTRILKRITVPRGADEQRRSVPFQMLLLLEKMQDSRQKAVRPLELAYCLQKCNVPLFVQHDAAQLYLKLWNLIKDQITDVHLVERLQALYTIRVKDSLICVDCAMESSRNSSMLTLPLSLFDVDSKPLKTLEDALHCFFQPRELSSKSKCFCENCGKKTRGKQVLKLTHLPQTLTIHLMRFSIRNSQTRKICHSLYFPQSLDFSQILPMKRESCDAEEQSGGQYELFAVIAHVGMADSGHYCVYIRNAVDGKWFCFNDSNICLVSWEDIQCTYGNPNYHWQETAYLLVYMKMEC

T98G [3] = experiment: Induction of necrosis in human T98G cells at 0.6 to 10 uM after 24 hrs by trypan blue assay; format: functional, cell-based
Method in brief: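 T98G cells exposed 24 h to the listed concentrations. Cell death was scored as percent of trypan blue-positive cells.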

[4] = Cytotoxicity against human Hep3B cells after 48 hrs by resazurin assay; format: functional, cell-based, Hep 3B2
A549 [5] = experiment: Induction of cell death in human A549 cells at 2.5 to 10 uM after 48 hrs by trypan blue assay; format: functional, cell-based
Method in brief: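 A549 or A375 cells treated 48 h with 2.5–10 µM. Cell death was scored by trypan blue exclusion as a function of concentration.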

HT-29 = experiment: Cytotoxicity against human HT-29 cells after 48 hrs by resazurin assay; format: functional, cell-based; conditions: HT-29, 48 h
A549 [6] = experiment: Induction of cell death in human A549 cells assessed as accumulation of poly-ubiquitinated proteins at 2.5 to 10 uM after 24 hrs by immunoblot assay; format: functional, cell-based
Method in brief: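 A549 cells dosed at three levels (2.5, 5, 10 µM or 1, 2.5, 5 µM depending on inhibitor); lysates made after 24 h. Immunoblots probed poly-ubiquitin, p53 and Noxa, quantified by densitometry; mean of two experiments.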

T98G [7] = experiment: Induction of cell death in human T98G cells at 4.2 to 18.4 uM after 24 hrs by trypan blue assay in presence of zVAD-fmk; format: functional, cell-based
A-375 = experiment: Induction of cell death in human A375 cells assessed as Noxa induction at 10 uM after 24 hrs by immunoblot assay; format: functional, cell-based

O=C1/C(=C/c2ccc([N+](=O)[O-])cc2)CC(O)C/C1=C\c1ccc([N+](=O)[O-])cc1 (centres undefined)
IC50 [1]: 43 µM
IC50 [2]: 21.2 µM
Activity (T98G [3]): Active
IC50 [4]: 8.5 µM
Activity (A549 [5]): Active
IC50 (HT-29): 7.6 µM
Activity (A549 [6]): Active
Activity (T98G [7]): inactive
Activity (A-375): Active
